Columns and labels:
Format in all cases: functional
Escherichia coli [1] = assay: Antibacterial activity against Escherichia coli at 10 ug/ml by agar plate diffusion technique; conditions: read-out: IZ
Aspergillus niger [2] = assay: Antifungal activity against Aspergillus niger at 10 ug/ml by paper disc method; conditions: read-out: IZ
Escherichia coli [3] = assay: Antibacterial activity against Escherichia coli at 30 ug/ml by agar plate diffusion technique; conditions: read-out: IZ
Candida albicans [4] = assay: Antifungal activity against Candida albicans at 30 ug/ml by paper disc method; conditions: read-out: IZ
Rattus norvegicus [5] = assay: Antiinflammatory activity in Wistar Albino rat assessed as inhibition of carrageenan-induced paw oedema at 20 mg/kg after 1 hr relative to control
In short: (§1)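 Wistar albino rats, 150–200 g, six per group, dosed orally with a 20 mg/kg suspension; control gets 0.1 ml 1% gum acacia. After 30 min, 0.1 ml 1% carrageenan in saline is injected subplantar into the right hind paw. Paw volume is read by plethysmograph at 0–4 h. Inhibition = 100(1 − Vtest/Vcontrol) on mean volume increase.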

Bacillus subtilis [6] = assay: Antibacterial activity against Bacillus subtilis at 10 ug/ml by agar plate diffusion technique; conditions: read-out: IZ
Escherichia coli [7] = assay: Antibacterial activity against Escherichia coli at 20 ug/ml by agar plate diffusion technique; conditions: read-out: IZ
Staphylococcus aureus [8] = assay: Antibacterial activity against Staphylococcus aureus at 20 ug/ml by agar plate diffusion technique; conditions: read-out: IZ
Pseudomonas aeruginosa [9] = assay: Antibacterial activity against Pseudomonas aeruginosa at 20 ug/ml by agar plate diffusion technique; conditions: read-out: IZ
Candida albicans [10] = assay: Antifungal activity against Candida albicans at 10 ug/ml by paper disc method; conditions: read-out: IZ
Staphylococcus aureus [11] = assay: Antibacterial activity against Staphylococcus aureus at 10 ug/ml by agar plate diffusion technique; conditions: read-out: IZ
Bacillus subtilis [12] = assay: Antibacterial activity against Bacillus subtilis at 20 ug/ml by agar plate diffusion technique; conditions: read-out: IZ
Rattus norvegicus [13] = assay: Antiinflammatory activity in Wistar Albino rat assessed as inhibition of carrageenan-induced paw oedema at 20 mg/kg after 3 hrs relative to control; in short: as §1
Staphylococcus aureus [14] = assay: Antibacterial activity against Staphylococcus aureus at 30 ug/ml by agar plate diffusion technique; conditions: read-out: IZ
Pseudomonas aeruginosa [15] = assay: Antibacterial activity against Pseudomonas aeruginosa at 10 ug/ml by agar plate diffusion technique; conditions: read-out: IZ
Candida albicans [16] = assay: Antifungal activity against Candida albicans at 20 ug/ml by paper disc method; conditions: read-out: IZ
Mus musculus [17] = assay: Analgesic activity in Swiss mouse assessed as increase in reaction time at 20 mg/kg, po after 60 mins by Eddy's hot plate technique
In short: (§2)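 Swiss mice of either sex, 25–35 g, placed one at a time on a hot plate held at 55 °C. End point is paw licking or jumping, whichever comes first, with a 15 s cut-off to avoid paw injury. Reaction time is recorded and reported as percent increase in reaction time.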

Rattus norvegicus [18] = assay: Antiinflammatory activity in Wistar Albino rat assessed as inhibition of carrageenan-induced paw oedema at 20 mg/kg after 4 hrs relative to control; in short: as §1
Bacillus subtilis [19] = assay: Antibacterial activity against Bacillus subtilis at 30 ug/ml by agar plate diffusion technique; conditions: read-out: IZ
Rattus norvegicus [20] = assay: Antiinflammatory activity in Wistar Albino rat assessed as inhibition of carrageenan-induced paw oedema at 20 mg/kg after 2 hrs relative to control; in short: as §1
Aspergillus niger [21] = assay: Antifungal activity against Aspergillus niger at 30 ug/ml by paper disc method; conditions: read-out: IZ
Mus musculus [22] = assay: Analgesic activity in Swiss mouse assessed as increase in reaction time at 20 mg/kg, po after 30 mins by Eddy's hot plate technique; in short: as §2
Mus musculus [23] = assay: Analgesic activity in Swiss mouse assessed as increase in reaction time at 20 mg/kg, po after 90 mins by Eddy's hot plate technique; in short: as §2
Pseudomonas aeruginosa [24] = assay: Antibacterial activity against Pseudomonas aeruginosa at 30 ug/ml by agar plate diffusion technique; conditions: read-out: IZ
Aspergillus niger [25] = assay: Antifungal activity against Aspergillus niger at 20 ug/ml by paper disc method; conditions: read-out: IZ

Compound | zone of inhibition at 10 µg/mL (Escherichia coli [1]) | zone of inhibition at 10 µg/mL (Aspergillus niger [2]) | zone of inhibition at 30 µg/mL (Escherichia coli [3]) | zone of inhibition at 30 µg/mL (Candida albicans [4]) | inhibition in vivo at 20 mg/kg (Rattus norvegicus [5]) | zone of inhibition at 10 µg/mL (Bacillus subtilis [6]) | zone of inhibition at 20 µg/mL (Escherichia coli [7]) | zone of inhibition at 20 µg/mL (Staphylococcus aureus [8]) | zone of inhibition at 20 µg/mL (Pseudomonas aeruginosa [9]) | zone of inhibition at 10 µg/mL (Candida albicans [10]) | zone of inhibition at 10 µg/mL (Staphylococcus aureus [11]) | zone of inhibition at 20 µg/mL (Bacillus subtilis [12]) | inhibition in vivo at 20 mg/kg (Rattus norvegicus [13]) | zone of inhibition at 30 µg/mL (Staphylococcus aureus [14]) | zone of inhibition at 10 µg/mL (Pseudomonas aeruginosa [15]) | zone of inhibition at 20 µg/mL (Candida albicans [16]) | inhibition in vivo at 20 mg/kg (Rattus norvegicus [18]) | zone of inhibition at 30 µg/mL (Bacillus subtilis [19]) | inhibition in vivo at 20 mg/kg (Rattus norvegicus [20]) | zone of inhibition at 30 µg/mL (Aspergillus niger [21]) | also measured
Cc1occc1-c1nnc2sc(-c3ccnc4ccccc34)nn12 | 8.74 mm | 6.14 mm | 19.4 mm | 19.2 mm | 12.5% | 8.14 mm | 15.3 mm | 14.1 mm | 14.2 mm | 5.78 mm | 8.16 mm | 14.1 mm | 20.3% | 19.1 mm | 8.17 mm | 11 mm | 23.4% | 19.8 mm | 17.1% | 19.6 mm | Activity (Mus musculus [17]): 10.24%; Activity (Mus musculus [22]): 5.62%; Activity (Mus musculus [23]): 19.24%; zone of inhibition at 30 µg/mL (Pseudomonas aeruginosa [24]): 19.1 mm; zone of inhibition at 20 µg/mL (Aspergillus niger [25]): 12 mm
COc1ccc(Cl)c(-c2nnc3n2NC(c2ccc[nH]2)S3)c1 (configuration not stated) | 4.71 mm | 4.89 mm | 14.3 mm | 13.4 mm | 12.8% | 1.67 mm | 7.9 mm | 4.33 mm | 4.33 mm | 4.61 mm | 1.33 mm | 4 mm | 18.4% | 8.33 mm | 1.33 mm | 8.82 mm | 20.6% | 8.33 mm | 15.2% | 12.3 mm | Activity (Mus musculus [17]): 14.48%; Activity (Mus musculus [22]): 4.86%; Activity (Mus musculus [23]): 21.1%; zone of inhibition at 30 µg/mL (Pseudomonas aeruginosa [24]): 8 mm; zone of inhibition at 20 µg/mL (Aspergillus niger [25]): 9.17 mm
COc1ccc(Cl)c(-c2nnc3sc(-c4ccnc(F)c4)nn23)c1 | 8.1 mm | 6.68 mm | 19.7 mm | 21.7 mm | 18.5% | 7.78 mm | 14.7 mm | 14.1 mm | 14.9 mm | 7.68 mm | 7.29 mm | 14.1 mm | 25.9% | 19.2 mm | 8.68 mm | 14.5 mm | 28.1% | 19.2 mm | 24.6% | 20.5 mm | Activity (Mus musculus [17]): 11.35%; Activity (Mus musculus [22]): 4.12%; Activity (Mus musculus [23]): 20.34%; zone of inhibition at 30 µg/mL (Pseudomonas aeruginosa [24]): 19.5 mm; zone of inhibition at 20 µg/mL (Aspergillus niger [25]): 12.6 mm
CCCCC1C(=O)N(c2ccccc2)N(c2ccccc2)C1=O [PHENYLBUTAZONE] | – | – | – | – | 21.2% | – | – | – | – | – | – | – | 40.8% | – | – | – | 45.4% | – | 33.6% | – | –
COc1ccc(Cc2nnc(S)n2N)cc1OC | 4.86 mm | 2.67 mm | 10.1 mm | 11 mm | – | 5.06 mm | 7.58 mm | 7.14 mm | 6.76 mm | 2.76 mm | 4.72 mm | 7.26 mm | – | 9.52 mm | 5.06 mm | 5.14 mm | – | 9.83 mm | – | 10.7 mm | zone of inhibition at 30 µg/mL (Pseudomonas aeruginosa [24]): 8.24 mm; zone of inhibition at 20 µg/mL (Aspergillus niger [25]): 4.92 mm
COc1ccc(Cl)c(-c2nnc3n2NC(c2cccn2C)S3)c1 (configuration not stated) | 3.82 mm | 4.71 mm | 10.1 mm | 12.6 mm | 14.1% | 3.6 mm | 6.9 mm | 6.1 mm | 7.1 mm | 4.3 mm | 3.82 mm | 6.82 mm | 18.5% | 11 mm | 3.9 mm | 7.4 mm | 20.7% | 9.33 mm | 16.8% | 12.9 mm | Activity (Mus musculus [17]): 6.2%; Activity (Mus musculus [22]): 4.38%; Activity (Mus musculus [23]): 19.67%; zone of inhibition at 30 µg/mL (Pseudomonas aeruginosa [24]): 11.9 mm; zone of inhibition at 20 µg/mL (Aspergillus niger [25]): 7.65 mm
COc1ccc(Cl)c(-c2nnc3sc(Cc4c(C)[nH]c5ccc(OC)cc45)nn23)c1 | 4.26 mm | 4.56 mm | 12.3 mm | 11.7 mm | 11.3% | 4.12 mm | 7.28 mm | 8.12 mm | 7.92 mm | 4.35 mm | 4.17 mm | 7.18 mm | 26.1% | 12.1 mm | 4.15 mm | 8.72 mm | 32.7% | 11.9 mm | 20% | 12.3 mm | Activity (Mus musculus [17]): 28.54%; Activity (Mus musculus [22]): 19.48%; Activity (Mus musculus [23]): 35.24%; zone of inhibition at 30 µg/mL (Pseudomonas aeruginosa [24]): 12.4 mm; zone of inhibition at 20 µg/mL (Aspergillus niger [25]): 8.24 mm

From ChEMBL document CHEMBL1147862, “Studies on synthesis and pharmacological activities of 3,6-disubstituted-1,2,4-triazolo[3,4-b]-1,3,4-thiadiazoles and their dihydro analogues” (2007)
